Measured values: publication PMC7161550 (British Journal of Pharmacology, 2020)
“And” between values parts separate entries of the source, which are not always exact repeats. Equal values may be shown once.

Legend:
BCRP = molecular target: T1, BCRP (Homo sapiens, UniProt Q9UNQ0); assay: Bidirectional permeability in MDCKII‐BCRP monolayers; type: in vitro ADME
T1 sequence (Q9UNQ0 1-655): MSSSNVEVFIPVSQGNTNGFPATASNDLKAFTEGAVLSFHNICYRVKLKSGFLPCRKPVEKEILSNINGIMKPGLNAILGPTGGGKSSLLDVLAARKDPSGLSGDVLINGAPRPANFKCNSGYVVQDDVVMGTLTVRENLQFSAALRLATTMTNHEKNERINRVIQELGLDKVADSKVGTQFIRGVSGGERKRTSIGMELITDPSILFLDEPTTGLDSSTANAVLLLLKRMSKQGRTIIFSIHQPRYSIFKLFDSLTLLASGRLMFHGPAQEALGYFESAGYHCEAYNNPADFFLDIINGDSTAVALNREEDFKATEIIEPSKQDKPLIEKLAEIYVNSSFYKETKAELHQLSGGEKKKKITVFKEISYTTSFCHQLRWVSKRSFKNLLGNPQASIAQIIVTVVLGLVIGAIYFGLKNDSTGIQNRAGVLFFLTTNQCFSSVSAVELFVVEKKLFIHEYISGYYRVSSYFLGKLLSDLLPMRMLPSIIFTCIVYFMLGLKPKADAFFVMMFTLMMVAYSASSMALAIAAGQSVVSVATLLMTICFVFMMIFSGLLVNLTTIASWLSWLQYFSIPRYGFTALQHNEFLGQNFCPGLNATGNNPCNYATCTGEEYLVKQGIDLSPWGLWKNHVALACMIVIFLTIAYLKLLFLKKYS
How it was run: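 Test compound (10 μM) permeability was measured in A–B and B–A directions across MDCKII‑BCRP and parental MDCKII monolayers. 3H‑prazosin (1 μM) served as positive control, with a BCRP inhibitor at 1 μM. Net efflux ratio = ER(BCRP) − ER(MDCKII).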

[1] = GLP rat toxicology studies; type: in vivo; details: 100 mg·kg^−1, assuming brain:plasma ratio of 1:5
SHRSP = assay: Stroke‐prone spontaneously hypertensive rats; type: in vivo, rat; details: 30 mg·kg^−1 p.o. daily
How it was run: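 SHRSP rats on stroke-prone diet with high-salt intake, n = 30 per group, received daily oral 0.2% HPMC vehicle or test compound at 30 mg·kg−1 in 0.2% HPMC (4 ml·kg−1). Normal-diet, tap-water controls (n = 10) received vehicle. Dosing continued until about half of either treated group had died; surviving rats' brains were examined histologically.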

CYP2C9 = CYP2C9 (Homo sapiens, UniProt P11712); assay: CYP inhibition, pooled human liver microsomes; type: in vitro ADME; details: 0.33–99.2 μM, co‐ and pre‐incubation
Sequence of CYP2C9 (P11712 whole entry): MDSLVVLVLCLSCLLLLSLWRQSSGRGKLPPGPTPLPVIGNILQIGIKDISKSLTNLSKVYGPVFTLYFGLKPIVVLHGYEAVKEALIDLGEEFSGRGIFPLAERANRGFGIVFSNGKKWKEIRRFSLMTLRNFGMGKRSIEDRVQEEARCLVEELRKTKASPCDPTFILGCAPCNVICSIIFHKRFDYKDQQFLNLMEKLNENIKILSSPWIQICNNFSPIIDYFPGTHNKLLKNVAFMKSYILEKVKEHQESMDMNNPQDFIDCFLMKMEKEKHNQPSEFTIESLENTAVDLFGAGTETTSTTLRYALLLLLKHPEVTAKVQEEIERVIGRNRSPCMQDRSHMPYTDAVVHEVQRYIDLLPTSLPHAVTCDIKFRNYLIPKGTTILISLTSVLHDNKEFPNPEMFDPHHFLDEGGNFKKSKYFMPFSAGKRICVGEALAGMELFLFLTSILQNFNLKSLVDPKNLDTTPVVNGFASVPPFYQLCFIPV
How it was run: (§1)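 The rate of metabolite formation was measured; testosterone was one CYP3A4 substrate. Controls: solvent vehicle, enzyme-selective inhibitors, mechanism-based inhibitors. Analysis by HPLC with online radio-detection or LC/MS/MS.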

human MATE2-K = human MATE2-K (Homo sapiens, UniProt Q86VL8); assay: Transporter inhibition, probe substrate accumulation; type: in vitro ADME
Sequence of human MATE2-K (Q86VL8 1-566 isoform Q86VL8-3): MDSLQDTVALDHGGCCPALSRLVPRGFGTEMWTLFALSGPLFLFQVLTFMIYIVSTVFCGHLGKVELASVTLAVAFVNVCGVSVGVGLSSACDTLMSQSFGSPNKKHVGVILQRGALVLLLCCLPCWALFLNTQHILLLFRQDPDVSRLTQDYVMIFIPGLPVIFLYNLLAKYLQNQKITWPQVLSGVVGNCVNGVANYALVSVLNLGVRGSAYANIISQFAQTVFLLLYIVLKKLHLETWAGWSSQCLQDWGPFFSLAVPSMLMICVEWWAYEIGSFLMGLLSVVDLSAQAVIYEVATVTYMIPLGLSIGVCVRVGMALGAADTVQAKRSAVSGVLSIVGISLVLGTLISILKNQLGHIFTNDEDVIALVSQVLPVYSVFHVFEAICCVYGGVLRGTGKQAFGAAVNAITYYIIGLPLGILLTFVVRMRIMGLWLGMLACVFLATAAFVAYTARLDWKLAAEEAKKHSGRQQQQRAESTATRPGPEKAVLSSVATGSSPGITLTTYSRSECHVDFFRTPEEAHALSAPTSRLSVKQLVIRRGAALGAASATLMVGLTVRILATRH
How it was run: (§2)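 Inhibition of probe substrate accumulation in transfected cells: CHO‑K1 for OAT1 and OCT1; HEK293 for OAT3, OATP1B1 and OATP1B3; MDCKII for OCT2, MATE1 and MATE2‑K. Each transporter's activity was confirmed with a positive control substrate or inhibitor.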

CaI‐PLA2 (PLA2G6) = CaI‐PLA2 (PLA2G6) (Rattus norvegicus, UniProt P97570); assay: ABPP ex vivo, rat brain after oral BIA 10‐2474; type: in vivo
Sequence of CaI‐PLA2 (PLA2G6) (P97570 whole entry): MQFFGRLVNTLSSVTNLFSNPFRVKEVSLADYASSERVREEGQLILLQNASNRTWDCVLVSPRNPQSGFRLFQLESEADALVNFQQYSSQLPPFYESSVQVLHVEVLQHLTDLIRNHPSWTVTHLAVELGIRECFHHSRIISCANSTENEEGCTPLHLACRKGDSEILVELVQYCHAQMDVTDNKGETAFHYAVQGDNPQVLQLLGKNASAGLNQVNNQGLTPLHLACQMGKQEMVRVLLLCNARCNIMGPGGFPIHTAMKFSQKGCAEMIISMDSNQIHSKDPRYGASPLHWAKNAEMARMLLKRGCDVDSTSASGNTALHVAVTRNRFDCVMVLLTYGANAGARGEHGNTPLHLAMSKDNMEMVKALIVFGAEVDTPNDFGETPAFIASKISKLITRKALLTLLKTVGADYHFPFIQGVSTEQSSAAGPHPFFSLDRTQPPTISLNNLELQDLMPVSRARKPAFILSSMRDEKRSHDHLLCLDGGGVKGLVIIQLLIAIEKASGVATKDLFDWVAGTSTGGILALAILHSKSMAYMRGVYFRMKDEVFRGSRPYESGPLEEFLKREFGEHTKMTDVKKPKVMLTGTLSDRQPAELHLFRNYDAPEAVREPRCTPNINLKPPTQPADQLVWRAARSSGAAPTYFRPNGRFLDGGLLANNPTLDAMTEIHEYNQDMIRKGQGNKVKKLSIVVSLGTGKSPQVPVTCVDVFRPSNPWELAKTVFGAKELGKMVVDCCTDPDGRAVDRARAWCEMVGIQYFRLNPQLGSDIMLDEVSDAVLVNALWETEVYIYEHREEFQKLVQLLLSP

[2] = test system: human solute carrier (SLC) transporters; assay: Accumulation of BIA 10‐2474 in transporter‐expressing and control cells; type: in vitro ADME; details: transporter‐expressing vs control cell, all conditions tested
How it was run: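 Test compound accumulation was compared between transporter-expressing and control cells, expressed as transporter-specific fold accumulation. Transfected lines: CHO‑K1 (OAT1, OCT1), HEK293 (OAT3, OATP1B1, OATP1B3), MDCKII (OCT2, MATE1, MATE2‑K). Transporter activity was confirmed with positive control substrate or inhibitor.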

OCT2 = OCT2 (Homo sapiens, UniProt O15244); assay: Transporter inhibition, probe substrate accumulation; type: in vitro ADME; details: MDCKII cells stably transfected with OCT2
Sequence of OCT2 (O15244 whole entry): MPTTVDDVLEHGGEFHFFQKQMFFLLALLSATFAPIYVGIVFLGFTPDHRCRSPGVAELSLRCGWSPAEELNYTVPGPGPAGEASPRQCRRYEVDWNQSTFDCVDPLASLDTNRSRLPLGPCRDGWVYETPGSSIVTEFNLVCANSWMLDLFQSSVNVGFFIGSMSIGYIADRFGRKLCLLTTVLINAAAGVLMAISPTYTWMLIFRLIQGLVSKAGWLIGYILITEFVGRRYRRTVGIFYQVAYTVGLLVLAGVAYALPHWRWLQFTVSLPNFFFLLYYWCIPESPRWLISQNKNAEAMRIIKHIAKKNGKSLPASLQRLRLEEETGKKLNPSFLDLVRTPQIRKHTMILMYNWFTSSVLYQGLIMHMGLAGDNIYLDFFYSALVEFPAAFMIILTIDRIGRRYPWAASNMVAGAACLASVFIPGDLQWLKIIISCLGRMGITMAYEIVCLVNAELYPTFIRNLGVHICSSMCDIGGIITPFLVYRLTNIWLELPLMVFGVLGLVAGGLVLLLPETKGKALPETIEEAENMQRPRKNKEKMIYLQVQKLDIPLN
How it was run: as §2

rat brain = assay: Brain histopathology and behaviour in rats dosed 1 to 28 days; type: in vivo; details: rat, 10, 30 or 100 mg·kg^−1·day^−1 p.o.
CYP2C19 = CYP2C19 (Homo sapiens, UniProt P33261); assay: CYP inhibition, pooled human liver microsomes; type: in vitro ADME; details: 0.33–99.2 μM, co‐ and pre‐incubation
How it was run: as §1

human OAT1 = human OAT1 (Homo sapiens, UniProt Q4U2R8); assay: Transporter inhibition, probe substrate accumulation; type: in vitro ADME; details: 0.033–33.3 μM
How it was run: as §2

MATE1 = MATE1 (Homo sapiens, UniProt Q96FL8); assay: as above; type: in vitro ADME; details: MDCKII cells stably transfected with MATE1
How it was run: as §2

OAT3 = OAT3 (Homo sapiens, UniProt Q8TCC7); assay: as above; type: in vitro ADME; details: HEK293 cells stably transfected with OAT3
How it was run: as §2

CYP2E1 = CYP2E1 (Homo sapiens, UniProt P05181); assay: CYP inhibition, pooled human liver microsomes; type: in vitro ADME; details: 0.33–99.2 μM, co‐ and pre‐incubation
How it was run: as §1

CYP2B6 = CYP2B6 (Homo sapiens, UniProt P20813); assay: CYP inhibition, pooled human liver microsomes; type: in vitro ADME; details: 0.33–99.2 μM, co‐ and pre‐incubation
How it was run: as §1

OCT1 = OCT1 (Homo sapiens, UniProt O15245); assay: Transporter inhibition, probe substrate accumulation; type: in vitro ADME; details: CHO-K1 cells stably transfected with OCT1
Sequence of OCT1 (O15245 whole entry): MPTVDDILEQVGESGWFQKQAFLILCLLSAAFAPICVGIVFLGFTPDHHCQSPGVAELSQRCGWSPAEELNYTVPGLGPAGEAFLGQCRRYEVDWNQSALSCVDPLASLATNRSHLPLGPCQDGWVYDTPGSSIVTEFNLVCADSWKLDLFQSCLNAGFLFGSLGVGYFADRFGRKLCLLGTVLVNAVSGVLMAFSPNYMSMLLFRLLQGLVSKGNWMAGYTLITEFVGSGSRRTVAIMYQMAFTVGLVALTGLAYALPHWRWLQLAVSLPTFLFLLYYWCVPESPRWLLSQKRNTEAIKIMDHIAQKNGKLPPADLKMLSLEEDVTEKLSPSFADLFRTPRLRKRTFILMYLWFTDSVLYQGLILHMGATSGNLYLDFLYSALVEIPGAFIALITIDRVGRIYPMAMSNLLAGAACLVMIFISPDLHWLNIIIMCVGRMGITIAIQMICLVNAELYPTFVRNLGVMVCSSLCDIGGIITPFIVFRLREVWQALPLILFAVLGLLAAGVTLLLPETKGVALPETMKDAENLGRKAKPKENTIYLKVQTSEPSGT
How it was run: as §2

human OATP1B3 = human OATP1B3 (Homo sapiens, UniProt Q9NPD5); assay: as above; type: in vitro ADME; details: 0.033–33.3 μM
How it was run: as §2

MDR1 = MDR1 (Homo sapiens, UniProt P08183); assay: Bidirectional permeability in MDCKII‐MDR1 monolayers; type: in vitro ADME
Sequence of MDR1 (P08183 whole entry): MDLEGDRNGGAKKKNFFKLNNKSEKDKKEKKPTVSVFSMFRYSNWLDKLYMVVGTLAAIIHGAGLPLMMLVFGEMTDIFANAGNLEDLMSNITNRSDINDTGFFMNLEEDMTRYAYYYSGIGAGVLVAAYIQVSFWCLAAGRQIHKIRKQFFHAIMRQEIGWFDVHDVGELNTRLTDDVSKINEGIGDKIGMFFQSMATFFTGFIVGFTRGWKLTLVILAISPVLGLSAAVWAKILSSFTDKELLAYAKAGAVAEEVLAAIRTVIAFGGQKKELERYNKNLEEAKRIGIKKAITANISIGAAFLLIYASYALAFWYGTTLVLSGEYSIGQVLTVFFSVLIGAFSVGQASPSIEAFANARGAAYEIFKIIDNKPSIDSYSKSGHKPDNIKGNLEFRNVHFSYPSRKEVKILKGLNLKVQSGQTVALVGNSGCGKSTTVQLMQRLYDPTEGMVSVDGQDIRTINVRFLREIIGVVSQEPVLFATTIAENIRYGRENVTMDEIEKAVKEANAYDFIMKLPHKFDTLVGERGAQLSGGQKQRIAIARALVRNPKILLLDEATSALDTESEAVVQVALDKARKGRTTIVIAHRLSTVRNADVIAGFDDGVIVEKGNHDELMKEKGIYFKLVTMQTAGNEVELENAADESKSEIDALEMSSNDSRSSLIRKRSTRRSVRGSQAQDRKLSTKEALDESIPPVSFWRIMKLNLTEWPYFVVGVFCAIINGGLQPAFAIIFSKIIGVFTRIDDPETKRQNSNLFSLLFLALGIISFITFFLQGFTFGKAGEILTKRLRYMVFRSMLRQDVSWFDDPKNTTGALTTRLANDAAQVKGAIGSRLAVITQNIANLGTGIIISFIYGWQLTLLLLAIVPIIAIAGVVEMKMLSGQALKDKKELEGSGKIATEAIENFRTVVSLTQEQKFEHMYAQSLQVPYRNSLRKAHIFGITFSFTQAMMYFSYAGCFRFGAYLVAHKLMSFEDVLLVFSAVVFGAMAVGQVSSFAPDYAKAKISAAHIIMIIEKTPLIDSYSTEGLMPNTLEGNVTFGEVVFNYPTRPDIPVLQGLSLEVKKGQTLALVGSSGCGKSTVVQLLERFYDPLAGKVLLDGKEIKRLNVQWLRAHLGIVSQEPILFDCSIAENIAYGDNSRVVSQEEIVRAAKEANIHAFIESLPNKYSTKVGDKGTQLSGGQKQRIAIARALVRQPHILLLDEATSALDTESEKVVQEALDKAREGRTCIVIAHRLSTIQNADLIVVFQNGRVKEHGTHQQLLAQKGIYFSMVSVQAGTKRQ
How it was run: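 Bidirectional (A–B, B–A) permeability of test compound at 10 μM across MDCKII‑MDR1 and parental monolayers. A positive control substrate (5 μM) was included; PSC833 (10 μM) and a second inhibitor (100 μM) served as MDR1 inhibitors. Net efflux ratio = ER(MDR1) − ER(MDCKII).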

CYP2C8 = CYP2C8 (Homo sapiens, UniProt P10632); assay: CYP inhibition, pooled human liver microsomes; type: in vitro ADME; details: 0.33–99.2 μM, co‐ and pre‐incubation
Sequence of CYP2C8 (P10632 whole entry): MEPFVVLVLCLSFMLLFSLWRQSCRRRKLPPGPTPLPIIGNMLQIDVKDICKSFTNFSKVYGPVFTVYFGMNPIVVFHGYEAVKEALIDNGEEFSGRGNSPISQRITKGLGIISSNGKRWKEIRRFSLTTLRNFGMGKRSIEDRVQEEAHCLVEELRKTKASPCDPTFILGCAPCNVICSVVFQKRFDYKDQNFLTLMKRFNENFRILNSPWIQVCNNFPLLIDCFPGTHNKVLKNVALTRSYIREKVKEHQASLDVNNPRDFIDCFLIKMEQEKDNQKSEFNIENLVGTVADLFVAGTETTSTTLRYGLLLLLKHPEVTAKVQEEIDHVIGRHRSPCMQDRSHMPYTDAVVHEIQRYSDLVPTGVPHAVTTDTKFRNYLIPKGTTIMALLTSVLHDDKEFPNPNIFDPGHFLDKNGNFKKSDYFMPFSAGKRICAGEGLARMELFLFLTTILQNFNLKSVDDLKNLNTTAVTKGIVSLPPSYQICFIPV
How it was run: as §1

Q: Which results are given for `CN(C(=O)n1cnc(-c2ccc[n+]([O-])c2)c1)C1CCCCC1` [BIA 10‐2474, 3‐(1‐(cyclohexyl (methyl)carbamoyl)‐1H‐imidazol‐4‐yl)pyridine 1‐oxide]?
A: efflux ratio (BCRP; highest observed net efflux ratio (ERBCRP‐ERMDCKII), 10 and 1 μM): 5.7; efflux ratio (BCRP; net ER, MDCKII‐BCRP, without inhibitor): 4.95; efflux ratio (BCRP; with Ko143 1 μM, net ER, MDCKII‐BCRP, with 1 μM of Ko143): 0.03; maximum brain concentrations (suggested) [1]: around 20 μM; effect on mortality rate compared with vehicle (SHRSP; log‐rank test P = .1882): no effect; surviving rats with haemorrhage in the hippocampus and dorsal cortex (SHRSP; vehicle three of the 14): Three of the 17; inhibitory effect on CYP2C9 (CYP2C9): did not exhibit any inhibitory effects; maximum inhibition, MATE2‐K (human MATE2-K): 59%; IC50 (human MATE2-K; IC50, MATE2‐K‐mediated probe substrate accumulation): 3.43 µM and 3.4 µM; rats in which PLA2g6 was completely inhibited (CaI‐PLA2 (PLA2G6); 30 mg·kg^−1): four out of six rats; rats in which PLA2g6 was completely inhibited (CaI‐PLA2 (PLA2G6); 100 mg·kg^−1): three out of six rats; transporter specific fold accumulations [2]: < 2; inhibition at 10 μg·ml^−1 (OCT2): 25%; brain histopathology (rat brain): no abnormalities; overt behavioural abnormalities during treatment (rat brain): none of the animals used in this study showed any overt behavioural abnormalities; inhibitory effect on CYP2C19 (CYP2C19): did not exhibit any inhibitory effects; effect on OAT1‐mediated probe substrate accumulation (human OAT1): did not influence; inhibition at 10 μg·ml^−1 (MATE1): 24%; inhibition (OAT3): 34%; inhibitory effect on CYP2E1 (CYP2E1): did not exhibit any inhibitory effects; inhibitory effect on CYP2B6 (CYP2B6): did not exhibit any inhibitory effects; inhibition at 10 μg·ml^−1 (OCT1): 26%; effect on OATP1B3‐mediated probe substrate accumulation (human OATP1B3): did not influence; efflux ratio (MDR1; MDCK-MDR1, highest observed net efflux ratio (ERMDR1‐ERMDCKII)): 2.24; efflux ratio at 10 μM (MDR1; MDCK-MDR1, net ER, MDCKII‐MDR1, without inhibitor): 1.45; inhibitory effect on CYP2C8 (CYP2C8): did not exhibit any inhibitory effects
